System: HEK-293T
Experiment: Multiplex assay against HEK293T
Type: toxicity, cell-based
Settings: human
In short: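 Values for tubulin, mitochondrial-mass and membrane-permeability phenotypes are per cents of cells with healthy nuclei. These cells were identified by CellPathfinder machine-learning gating of live cells that had been stained at seeding with Hoechst33342, BioTracker Green Microtubule Cytoskeleton Dye, MitoTracker Red and Annexin V Alexa Fluor 680 and imaged on a CQ1 microscope at 37°C and 5% CO2 after compound addition. The gating first set Hoechst high-intensity objects apart from normal cells, then split normal cells into healthy, pyknosed or fragmented nuclei, and pyknosed cells into mitotic or apoptotic.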

[1] = 12 h, 1 µM, compound concentration 1 uM, replicate 1
[2] = 12 h, 1 µM, compound concentration 1 uM, replicate 2
[3] = 12 h, 10 µM, compound concentration 10 uM, replicate 1
[4] = 12 h, 10 µM, compound concentration 10 uM, replicate 2
[5] = 24 h, 1 µM, compound concentration 1 uM, replicate 1
[6] = 24 h, 1 µM, compound concentration 1 uM, replicate 2
[7] = 24 h, 10 µM, compound concentration 10 uM, replicate 1
[8] = 24 h, 10 µM, compound concentration 10 uM, replicate 2
[9] = 48 h, 1 µM, compound concentration 1 uM, replicate 1
[10] = 48 h, 1 µM, compound concentration 1 uM, replicate 2
[11] = 48 h, 10 µM, compound concentration 10 uM, replicate 1
[12] = 48 h, 10 µM, compound concentration 10 uM, replicate 2

With CN[C@@H](C)C(=O)N[C@H](C(=O)N1CCC[C@H]1C(=O)Nc1snnc1-c1ccccc1)C1CCCCC1 [GDC-0152] as the compound, how does the “Population Apoptotic (%)” value [1] read?
The value was 31%.

And the “Population Fragmented Nuclei (%)” value [1]?
Its value is 5%.

And the “Population Healthy Nuclei (%)” value [1]?
The value was 78%.

And the “Population Hoechst High Intensity Objects (%)” value [1]?
Its value is 5%.

What about the “Population Membrane Permeable-Phenotype (%)” value [1] of the same compound?
The value was 0%.

What about the “Population Mitochondria Different-Phenotype (%)” value [1] of the same compound?
The value was 41%.

And the “Population Mitotic Cells (%)” value [1]?
The value was 68%.

What about the “Population Normal (%)” value [1] of the same compound?
The value was 94%.

And the “Population Pyknosed Nuclei (%)” value [1]?
Its value is 15%.

And the “Population Tubulin-Different-Phenotype (%)” value [1]?
The value was 35%.

And the “Total Cell Count” value [1]?
The value was 444.

And the “Population Apoptotic (%)” value [2]?
Its value is 60%.

What about the “Population Healthy Nuclei (%)” value [2] of the same compound?
Its value is 79%.

And the “Population Hoechst High Intensity Objects (%)” value [2]?
The value was 7%.

And the “Population Mitochondria Different-Phenotype (%)” value [2]?
Its value is 62%.

What about the “Population Mitotic Cells (%)” value [2] of the same compound?
Its value is 39%.

And the “Population Normal (%)” value [2]?
Its value is 92%.

What about the “Population Pyknosed Nuclei (%)” value [2] of the same compound?
Its value is 14%.

And the “Population Tubulin-Different-Phenotype (%)” value [2]?
The value was 26%.

And the “Total Cell Count” value [2]?
Its value is 314.

What about the “Population Apoptotic (%)” value [3] of the same compound?
The value was 50%.

What about the “Population Fragmented Nuclei (%)” value [3] of the same compound?
The value was 6%.

What about the “Population Healthy Nuclei (%)” value [3] of the same compound?
Its value is 73%.

And the “Population Hoechst High Intensity Objects (%)” value [3]?
Its value is 13%.

And the “Population Membrane Permeable-Phenotype (%)” value [3]?
Its value is 0%.

And the “Population Mitochondria Different-Phenotype (%)” value [3]?
The value was 78%.

And the “Population Mitotic Cells (%)” value [3]?
Its value is 49%.

And the “Population Normal (%)” value [3]?
Its value is 86%.

And the “Population Pyknosed Nuclei (%)” value [3]?
The value was 20%.

And the “Population Tubulin-Different-Phenotype (%)” value [3]?
Its value is 78%.

What about the “Total Cell Count” value [3] of the same compound?
Its value is 362.

And the “Population Apoptotic (%)” value [4]?
Its value is 72%.

And the “Population Fragmented Nuclei (%)” value [4]?
Its value is 7%.

And the “Population Hoechst High Intensity Objects (%)” value [4]?
Its value is 20%.

What about the “Population Mitochondria Different-Phenotype (%)” value [4] of the same compound?
Its value is 89%.

What about the “Population Mitotic Cells (%)” value [4] of the same compound?
Its value is 28%.

And the “Population Normal (%)” value [4]?
The value was 80%.

What about the “Population Pyknosed Nuclei (%)” value [4] of the same compound?
Its value is 18%.

What about the “Population Tubulin-Different-Phenotype (%)” value [4] of the same compound?
Its value is 72%.

And the “Total Cell Count” value [4]?
The value was 330.

And the “Population Apoptotic (%)” value [5]?
Its value is 30%.

What about the “Population Fragmented Nuclei (%)” value [5] of the same compound?
Its value is 8%.

What about the “Population Healthy Nuclei (%)” value [5] of the same compound?
The value was 80%.

And the “Population Hoechst High Intensity Objects (%)” value [5]?
Its value is 4%.

And the “Population Membrane Permeable-Phenotype (%)” value [5]?
Its value is 1%.

What about the “Population Mitochondria Different-Phenotype (%)” value [5] of the same compound?
Its value is 28%.

What about the “Population Mitotic Cells (%)” value [5] of the same compound?
Its value is 69%.

And the “Population Normal (%)” value [5]?
The value was 95%.

What about the “Population Pyknosed Nuclei (%)” value [5] of the same compound?
Its value is 10%.

And the “Population Tubulin-Different-Phenotype (%)” value [5]?
Its value is 23%.

And the “Total Cell Count” value [5]?
Its value is 601.

And the “Population Apoptotic (%)” value [6]?
Its value is 38%.

And the “Population Fragmented Nuclei (%)” value [6]?
The value was 5%.

And the “Population Healthy Nuclei (%)” value [6]?
The value was 82%.

And the “Population Hoechst High Intensity Objects (%)” value [6]?
Its value is 6%.

And the “Population Membrane Permeable-Phenotype (%)” value [6]?
The value was 0%.

And the “Population Mitochondria Different-Phenotype (%)” value [6]?
The value was 53%.

And the “Population Mitotic Cells (%)” value [6]?
Its value is 61%.

What about the “Population Normal (%)” value [6] of the same compound?
The value was 93%.

And the “Population Pyknosed Nuclei (%)” value [6]?
Its value is 12%.

What about the “Population Tubulin-Different-Phenotype (%)” value [6] of the same compound?
Its value is 22%.

And the “Total Cell Count” value [6]?
The value was 387.

And the “Population Apoptotic (%)” value [7]?
Its value is 45%.

And the “Population Fragmented Nuclei (%)” value [7]?
Its value is 10%.

What about the “Population Healthy Nuclei (%)” value [7] of the same compound?
The value was 71%.

What about the “Population Hoechst High Intensity Objects (%)” value [7] of the same compound?
The value was 7%.

What about the “Population Membrane Permeable-Phenotype (%)” value [7] of the same compound?
Its value is 0%.

What about the “Population Mitochondria Different-Phenotype (%)” value [7] of the same compound?
The value was 74%.

And the “Population Mitotic Cells (%)” value [7]?
The value was 54%.

And the “Population Normal (%)” value [7]?
The value was 92%.

And the “Population Pyknosed Nuclei (%)” value [7]?
Its value is 17%.

What about the “Population Tubulin-Different-Phenotype (%)” value [7] of the same compound?
Its value is 69%.

What about the “Total Cell Count” value [7] of the same compound?
Its value is 454.

And the “Population Apoptotic (%)” value [8]?
The value was 60%.

What about the “Population Fragmented Nuclei (%)” value [8] of the same compound?
The value was 12%.

What about the “Population Healthy Nuclei (%)” value [8] of the same compound?
The value was 68%.

And the “Population Hoechst High Intensity Objects (%)” value [8]?
The value was 21%.

What about the “Population Mitochondria Different-Phenotype (%)” value [8] of the same compound?
The value was 80%.

What about the “Population Mitotic Cells (%)” value [8] of the same compound?
The value was 40%.

And the “Population Normal (%)” value [8]?
The value was 78%.

What about the “Population Pyknosed Nuclei (%)” value [8] of the same compound?
The value was 19%.

And the “Population Tubulin-Different-Phenotype (%)” value [8]?
The value was 58%.

What about the “Total Cell Count” value [8] of the same compound?
Its value is 400.

And the “Population Apoptotic (%)” value [9]?
Its value is 31%.

What about the “Population Fragmented Nuclei (%)” value [9] of the same compound?
The value was 12%.

And the “Population Healthy Nuclei (%)” value [9]?
Its value is 78%.

And the “Population Hoechst High Intensity Objects (%)” value [9]?
Its value is 4%.

What about the “Population Membrane Permeable-Phenotype (%)” value [9] of the same compound?
The value was 1%.

What about the “Population Mitochondria Different-Phenotype (%)” value [9] of the same compound?
Its value is 22%.

What about the “Population Mitotic Cells (%)” value [9] of the same compound?
The value was 68%.

And the “Population Normal (%)” value [9]?
The value was 95%.

What about the “Population Pyknosed Nuclei (%)” value [9] of the same compound?
Its value is 9%.

What about the “Population Tubulin-Different-Phenotype (%)” value [9] of the same compound?
Its value is 16%.

What about the “Total Cell Count” value [9] of the same compound?
The value was 928.

What about the “Population Apoptotic (%)” value [10] of the same compound?
Its value is 40%.

And the “Population Fragmented Nuclei (%)” value [10]?
The value was 10%.

And the “Population Healthy Nuclei (%)” value [10]?
Its value is 82%.

What about the “Population Hoechst High Intensity Objects (%)” value [10] of the same compound?
The value was 3%.

What about the “Population Mitochondria Different-Phenotype (%)” value [10] of the same compound?
Its value is 29%.

What about the “Population Mitotic Cells (%)” value [10] of the same compound?
Its value is 60%.

And the “Population Normal (%)” value [10]?
Its value is 96%.

And the “Population Pyknosed Nuclei (%)” value [10]?
Its value is 6%.

What about the “Total Cell Count” value [10] of the same compound?
The value was 603.

And the “Population Apoptotic (%)” value [11]?
Its value is 47%.

And the “Population Fragmented Nuclei (%)” value [11]?
The value was 12%.

And the “Population Healthy Nuclei (%)” value [11]?
The value was 73%.

What about the “Population Hoechst High Intensity Objects (%)” value [11] of the same compound?
The value was 16%.

What about the “Population Membrane Permeable-Phenotype (%)” value [11] of the same compound?
Its value is 0%.

What about the “Population Mitochondria Different-Phenotype (%)” value [11] of the same compound?
The value was 74%.

What about the “Population Mitotic Cells (%)” value [11] of the same compound?
Its value is 52%.

And the “Population Normal (%)” value [11]?
The value was 83%.

What about the “Population Pyknosed Nuclei (%)” value [11] of the same compound?
Its value is 13%.

And the “Population Tubulin-Different-Phenotype (%)” value [11]?
The value was 55%.

What about the “Total Cell Count” value [11] of the same compound?
Its value is 538.

And the “Population Apoptotic (%)” value [12]?
The value was 60%.

And the “Population Healthy Nuclei (%)” value [12]?
Its value is 70%.

What about the “Population Hoechst High Intensity Objects (%)” value [12] of the same compound?
The value was 21%.

What about the “Population Mitochondria Different-Phenotype (%)” value [12] of the same compound?
The value was 76%.

And the “Population Mitotic Cells (%)” value [12]?
Its value is 39%.

And the “Population Normal (%)” value [12]?
The value was 78%.

And the “Population Pyknosed Nuclei (%)” value [12]?
The value was 17%.

And the “Population Tubulin-Different-Phenotype (%)” value [12]?
The value was 52%.

What about the “Total Cell Count” value [12] of the same compound?
Its value is 417.

Reference: ChEMBL document CHEMBL5058577, “EUbOPEN Chemogenomics Library 2 (Multiplex)” (2022)
